Arbovirus inh: arbovirus infection inhibition | arbovirus infection cell-based antiviral screen | inhibition, % at 10 µM | AID 1251 | hit rate 0.37% among 200,000; in the data active means inhibition above about 30%
WT yeast gro inh: growth inhibition of WT yeast, mitochondrial fusion screen; hit rate 2.1% among 190,000; inhibition, % at 10 µM; AID 1362; mitochondrial fusion phenotypic screen, WT strain; in the data active means inhibition above about 58%; tested in S. cerevisiae
TNAP inh noacc: inhibitors of human TNAP without phosphate acceptor; P05186; inhibition, % at 20 µM; hit rate 0.26% among 200,000; purified TNAP, CDP-star luminescence, 30 min; AID 1012;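 active means tissue-nonspecific alkaline phosphatase inhibition above about 50% at 20 µM in the single-dose screen, limit read from the data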;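 further: 0% = DMSO negative control and 100% = EDTA positive control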
Target sequence (P05186 whole entry, looked up): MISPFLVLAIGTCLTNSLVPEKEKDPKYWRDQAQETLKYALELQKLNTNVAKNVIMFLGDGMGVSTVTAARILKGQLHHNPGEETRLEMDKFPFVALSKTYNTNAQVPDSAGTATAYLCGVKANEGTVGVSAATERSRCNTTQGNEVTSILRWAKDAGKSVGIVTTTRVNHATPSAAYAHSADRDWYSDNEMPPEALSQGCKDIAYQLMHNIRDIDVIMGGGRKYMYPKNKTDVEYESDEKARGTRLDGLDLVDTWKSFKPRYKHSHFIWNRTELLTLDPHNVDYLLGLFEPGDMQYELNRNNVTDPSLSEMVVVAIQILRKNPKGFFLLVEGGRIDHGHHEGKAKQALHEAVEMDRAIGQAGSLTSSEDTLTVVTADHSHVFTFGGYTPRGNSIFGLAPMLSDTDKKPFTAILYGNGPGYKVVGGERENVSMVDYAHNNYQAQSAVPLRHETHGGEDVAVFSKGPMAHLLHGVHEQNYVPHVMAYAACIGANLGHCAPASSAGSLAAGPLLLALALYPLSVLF
TNAP inh hiacc: inhibitors of human TNAP at high phosphate acceptor concentration; hit rate 0.03% among 200,000; purified TNAP, CDP-star luminescence, 1 M DEA; inhibition, % at 20 µM; AID 1135;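 active means over 50% inhibition of tissue-nonspecific alkaline phosphatase at 20 µM in the single-dose screen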;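 further: plate controls were DMSO wells for no effect and EDTA-quenched wells as full inhibition for full effect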
TNAP act hi DEA: TNAP (human) activation, high acceptor | purified TNAP, CDP-star luminescence, 1 M DEA, 30 min; active compounds read high; 0 = EDTA background, 1 = DMSO-only activity | activation factor at 20 µM | 200,000 tested, under 10 active | AID 1136;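 active means activation factor at least 2 at 20 µM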
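system = human TNAP | amount = enzyme diluted 1/800 final | reagent = 100 µM CDP-star substrate | signal = luminescent substrate turnover signal | dosing = one dose, 20 µM | benchmarks = EDTA negative control, DMSO positive control | measure = activation factor | timing = 30 min reaction, room temperature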
Starred values were filed as active, the others as inactive. In the library only some 2.6% were active in any assay of this set; here they are far more common.

SMILES | Arbovirus inh | WT yeast gro inh | TNAP inh noacc | TNAP inh hiacc | TNAP act hi DEA
CCN1/C(=C\C(=S)Nc2ccccc2)Sc2ccccc21 | 10 | 69* | 9 | 5 | 1
COc1cc2c(cc1NC(=S)Nc1cccc3ccccc13)oc1ccccc12 | -11 | 69* | -1 | -7 | 1.1
CCCN(CCC)CCCNC(=O)CS(=O)Cc1nc(-c2ccc(OC)c(OC)c2)oc1C (stereo not given) | 4 | 71* | -2 | 6 | 0.9
O=S(=O)(NCCc1ccccc1)c1ccc(Cl)nc1 | -1 | 1 | -20 | -6 | 1.1
Clc1nssc1=Nc1ccc(Br)cc1 | 17 | 71* | -17 | -1 | 1
COc1ccc(C2CC(c3ccccc3)=NN2c2ccc(/C=N/NC(=O)c3ccncc3)cc2)cc1 (stereo not given) | -23 | 20 | 17 | 7 | 0.9
CN1CCN(CCCN2c3ccccc3Sc3ccc(Cl)cc32)CC1 | -43 | 94* | -6 | -1 | 1
O=C(Nc1ccc(Cl)cn1)C1C(c2ccccc2)C1(Cl)Cl (stereo not given) | -11 | 71* | -1 | 4 | 1
CCOC(=O)c1nnc(-c2ccccc2)nc1Sc1ccccc1Cl | -36 | 8 | -6 | -3 | 1
Cc1ccsc1/C=c1\sc2ncnn2c1=O | -2 | -6 | 84* | 24 | 0.8
Cc1ccc(NC(=S)NCCSc2ccc(Cl)cc2)c(C)c1 | -42 | 73* | -28 | -12 | 1.1
Oc1cc2c(cc1O)C1c3ccc(O)c(O)c3OCC1(O)C2 (stereo not given) | 2 | 32 | 87* | 34 | 0.7
Cc1cccc(NC(=S)NCc2ccc3c(c2)OCO3)c1 | -1 | -13 | -18 | -4 | 1
Cc1cccc(C(=O)NC(NCCc2ccccc2)C(Cl)(Cl)Cl)c1 (stereo not given) | -6 | 59* | -7 | -7 | 1.1
COc1ccc(-c2[nH]ncc2CNC(C)c2cn(C)nc2C)c(F)c1 (stereo not given) | 3 | -6 | 74* | -7 | 1.1
C=C(C)C1Cc2c(C)nn(-c3nc(C)cc(C)n3)c2C1 (stereo not given) | 8 | 64* | -10 | -5 | 1
Clc1cc(Cl)cc(Nc2ncn[nH]2)c1 | 6 | -17 | 14 | 6 | 0.9
Cc1cccc(C)c1-n1nnnc1SCSc1nnnn1-c1c(C)cccc1C | 5 | -1 | -13 | -4 | 1
COc1cccc(C(=O)N/N=C/c2cn[nH]c2-c2ccc(OC)cc2OC)c1 | 7 | -41 | -13 | 0 | 1
C=CCn1c(CCCNC(=O)c2ccccc2OC)nc2ccccc21 | 2 | -1 | -12 | -2 | 1
COc1ccc(OCC(=O)NNC(=O)c2cccc(S(=O)(=O)N(C)C)c2)cc1 | -2 | -10 | -34 | 7 | 0.9
Cc1ccc(OCCSCc2nc3ccccc3[nH]2)cc1 | 19 | 46 | -24 | -2 | 1
CCCN(CC(=O)Nc1ccccc1Br)CC(=O)Nc1ccc(F)c(F)c1F | -7 | 3 | -41 | 0 | 1
CC(C)(C)C(=O)Cn1c(=N)n(Cc2ccccc2)c2ccccc21 | 0 | 70* | -10 | -7 | 1.1
O=C(C1=C[C@@H](C2CCCCC2)C[C@@H](OCc2ccc(CO)cc2)O1)N1CCN(Cc2ccc3c(c2)OCO3)CC1 | -17 | 76* | -2 | -4 | 1
SMILES | Arbovirus inh | WT yeast gro inh | TNAP inh noacc | TNAP inh hiacc | TNAP act hi DEA
CC(C)(C)C1C/C(=C/c2ccccn2)C(=O)/C(=C/c2ccccn2)C1 (stereo not given) | -28 | 69* | -4 | 1 | 1
CCCN(CC(=O)Nc1cc(Cl)cc(Cl)c1)CC(=O)Nc1ccc(F)c(F)c1F | -45 | 73* | -30 | -6 | 1.1
Cc1ccc(-c2csc(NC(=O)CSc3ncn(-c4ccccc4)n3)n2)cc1 | -4 | -3 | -11 | -4 | 1
CCOc1ccc2nc(-c3cc(NC(C)=O)ccc3O)sc2c1 | 7 | 6 | -27 | -10 | 1.1
O=C(CN1C(=O)CCC1=O)Nc1nc(-c2ccc(Oc3ccccc3)cc2)cs1 | 5 | -1 | -5 | -1 | 1
CN1CCN(C2=Cc3ccccc3Sc3cc(F)ccc32)CC1 | -35 | 94* | -9 | -5 | 1
CCN1CCN(CCNC(=O)c2ccc(/C=C3\Sc4ccccc4N(Cc4ccccc4F)C3=O)cc2)CC1 | -39 | 77* | -8 | -4 | 1
CN1CCN(CCCNC(=O)c2ccc(/C=C3\Sc4ccccc4N(Cc4ccc(F)cc4)C3=O)cc2)CC1 | -31 | 9 | -2 | -1 | 1
Cc1n[nH]c(C)c1S(=O)(=O)NCCc1ccc(Cl)cc1 | 0 | 5 | 61* | -3 | 1
COc1cc(S(=O)(=O)N(C)C2CCCCC2)c(C)cc1C | 2 | 59* | -3 | -6 | 1.1
O=P(O)(O)c1ccccc1OCc1ccccc1 | 7 | -5 | 15 | -1 | 1
COc1ccc(CCNC(=O)CC2SC(=NCCC(C)C)NC2=O)cc1OC (stereo not given) | -4 | -9 | -5 | -3 | 1
Cc1ccc2c(c1)C1CCCC3C1N2CC(=O)N3Cc1ccccc1 (stereo not given) | 32* | 26 | -5 | -3 | 1
Clc1ccc(CSc2nnc(CNc3cccc(Cl)c3)o2)cc1 | -30 | 81* | -5 | -5 | 1
Cc1ccc(Oc2nc(CN3CCOCC3)nc3sc4c(c23)CCC(C)C4)cc1 (stereo not given) | -38 | 63* | -9 | -6 | 1.1
CO/N=C/NC(=O)NOCc1ncc(C(F)(F)F)cc1Cl | 3 | -21 | -10 | -4 | 1
CC(C)NC(=O)CSc1nnc(-c2ccc(F)cc2)c2ccccc12 | 10 | -9 | 5 | -1 | 1
Cc1cc(C)cc(C(=O)NCC(=O)OC(C)C(=O)N(C)c2ccccc2)c1 (stereo not given) | 5 | -7 | -3 | -6 | 1.1
O=C(CN1CCN(S(=O)(=O)c2ccc(F)cc2)CC1)c1ccc(O)c(O)c1 | -2 | -13 | 56* | 2 | 1
Cc1ccc2nc(Cl)c(/C=N/NC(=O)c3ccccc3O)cc2c1 | -2 | 62* | -4 | 4 | 1
O=[N+]([O-])c1cccc(NC(=S)NCCc2ccccc2)c1 | 0 | 34 | -2 | 1 | 1
Cc1ccccc1C(=O)c1cccn1CC(=O)NCCN1CCN(c2cccc(C)c2C)CC1 | -38 | 80* | 4 | 4 | 1
Cc1cccc(NC(=S)N(Cc2ccco2)C(C)c2cccs2)c1 (stereo not given) | -4 | 72* | -7 | -3 | 1
C/C(C/C(C)=C1/SC(=S)NC1=O)=C1\SC(=S)NC1=O | 33* | -6 | -143 | -1 | 1
COC(=O)c1ccsc1NC(=O)C1COc2ccccc2O1 (stereo not given) | 31* | 6 | -8 | -4 | 1
SMILES | Arbovirus inh | WT yeast gro inh | TNAP inh noacc | TNAP inh hiacc | TNAP act hi DEA
O=S(=O)(c1ccccc1)N1N=C(c2ccccc2)CC1c1ccccc1 (stereo not given) | -5 | 80* | -4 | 2 | 1
COc1ccc(OC)c(-c2cc(C(=O)N3CCc4ccccc4C3)no2)c1 | 3 | 62* | -16 | -6 | 1.1
COc1ccc(C2CC(=O)n3nc(C45CC6CC(CC(C6)C4)C5)nc3S2)cc1OC (stereo not given) | 4 | 6 | 88* | 1 | 1
Cc1ccccc1NS(=O)(=O)c1ccc(NC(=O)CSCc2ccc(Br)cc2)cc1 | 6 | 66* | -12 | 0 | 1
Cc1cc(C)cc(OCCCOc2cccc3cccnc23)c1 | -31 | 66* | -5 | 1 | 1
NC(=O)NOCc1ccc(Cl)cc1Cl | 10 | 7 | -12 | -1 | 1
